Experimental data as given in ChEMBL document CHEMBL3860041, “Synthesis, biological evaluation and molecular modeling study of some new methoxylated 2-benzylthio-quinazoline-4(3H)-ones as nonclassical antifolates” (Bioorg Med Chem Lett, 2016).

Legend:
Type in all cases: functional
[1] = Growth inhibition of human HL-60(TB) cells at 10 uM after 48 hrs by SRB assay relative to control; conditions: HL-60, 48 h, read-out: GI
Method in brief: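 NCI disease-oriented human tumour cell line screen: primary single-dose assay at 10 μM across the full 60-cell-line panel spanning nine tumour subpanels.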

[2] = Growth inhibition of human K562 cells at 10 uM after 48 hrs by SRB assay relative to control; conditions: K562, 48 h, read-out: GI
Method in brief: (§1)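 NCI 60-cell-line panel, nine tumor subpanels; compounds tested at a single dose of 10 μM in the primary screen.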

[3] = Growth inhibition of human RPMI8226 cells at 10 uM after 48 hrs by SRB assay relative to control; conditions: RPMI-8226, 48 h, read-out: GI; method in brief: as §1
[4] = Growth inhibition of human HOP62 cells at 10 uM after 48 hrs by SRB assay relative to control; conditions: HOP-62, 48 h, read-out: GI; method in brief: as §1
[5] = Growth inhibition of human NCI-H23 cells at 10 uM after 48 hrs by SRB assay relative to control; conditions: NCI-H23, 48 h, read-out: GI; method in brief: as §1
[6] = Growth inhibition of human NCI-H460 cells at 10 uM after 48 hrs by SRB assay relative to control; conditions: NCI-H460, 48 h, read-out: GI; method in brief: as §1
[7] = Growth inhibition of human COLO205 cells at 10 uM after 48 hrs by SRB assay relative to control; conditions: COLO 205, 48 h, read-out: GI; method in brief: as §1
[8] = Growth inhibition of human HCT116 cells at 10 uM after 48 hrs by SRB assay relative to control; conditions: HCT-116, 48 h, read-out: GI; method in brief: as §1
[9] = Growth inhibition of human HCT15 cells at 10 uM after 48 hrs by SRB assay relative to control; conditions: HCT-15, 48 h, read-out: GI; method in brief: as §1
[10] = Growth inhibition of human KM12 cells at 10 uM after 48 hrs by SRB assay relative to control; conditions: KM12, 48 h, read-out: GI; method in brief: as §1
[11] = Growth inhibition of human SW620 cells at 10 uM after 48 hrs by SRB assay relative to control; conditions: SW-620, 48 h, read-out: GI
Method in brief: (§2)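 Primary screen across the full NCI 60 human tumour cell line panel, which covers nine tumour subpanels. A single dose of 10 μM was applied to each line, and growth was recorded for each cell line.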

[12] = Growth inhibition of human SF295 cells at 10 uM after 48 hrs by SRB assay relative to control; conditions: SF-295, 48 h, read-out: GI; method in brief: as §1
[13] = Growth inhibition of human MALME-3M cells at 10 uM after 48 hrs by SRB assay relative to control; conditions: read-out: GI; method in brief: as §1
[14] = Growth inhibition of human M14 cells at 10 uM after 48 hrs by SRB assay relative to control; conditions: M14, 48 h, read-out: GI; method in brief: as §1
[15] = Growth inhibition of human IGROV1 cells at 10 uM after 48 hrs by SRB assay relative to control; conditions: IGROV-1, 48 h, read-out: GI; method in brief: as §1
[16] = Growth inhibition of human OVCAR3 cells at 10 uM after 48 hrs by SRB assay relative to control; conditions: OVCAR-3, 48 h, read-out: GI; method in brief: as §1
[17] = Growth inhibition of human OVCAR5 cells at 10 uM after 48 hrs by SRB assay relative to control; conditions: OVCAR-5, 48 h, read-out: GI; method in brief: as §1
[18] = Growth inhibition of human ACHN cells at 10 uM after 48 hrs by SRB assay relative to control; conditions: read-out: GI; method in brief: as §1
[19] = Growth inhibition of human PC3 cells at 10 uM after 48 hrs by SRB assay relative to control; conditions: PC-3, 48 h, read-out: GI; method in brief: as §1
[20] = Growth inhibition of human BT549 cells at 10 uM after 48 hrs by SRB assay relative to control; conditions: BT-549, 48 h, read-out: GI; method in brief: as §1
[21] = Growth inhibition of human T47D cells at 10 uM after 48 hrs by SRB assay relative to control; conditions: read-out: GI; method in brief: as §2
Cancer cell lines [22] = test: Potency index, ratio of 5-fluorouracil GI50 to compound GI50 for human breast cancer cells
Method in brief: (§3)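 GI50 for each cell line came from NCI panel testing over a 5-log dose range, with 5-fluorouracil tested alongside as the reference drug. The index relates the 5-fluorouracil GI50 to the compound GI50 within each tumour subpanel.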

Melanoma cell = test: Potency index, ratio of 5-fluorouracil GI50 to compound GI50 for human melanoma cells; method in brief: as §3
Cancer cell lines [23] = test: Potency index, ratio of 5-fluorouracil GI50 to compound GI50 for human colon cancer cells; method in brief: as §3
Cancer cell lines [24] = test: Potency index, ratio of 5-fluorouracil GI50 to compound GI50 for human non-small cell lung cancer cells; method in brief: as §3
[25] = Growth inhibition of human CNS cancer cells after 48 hrs by SRB assay; conditions: Cancer cell lines
Method in brief: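 Five-log dose range against NCI tumor cell lines, monitoring GI50, TGI and LC50 for each cell line; MG-MID values derived across the panel; 5-fluorouracil positive control.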

[26] = Growth inhibition of human leukemia cells after 48 hrs by SRB assay; conditions: Leukemia cell
Method in brief: (§4)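 Follow-up NCI panel testing over a 5-log dose range for each cell line. GI50, TGI and LC50 were monitored, with 5-fluorouracil run as the positive control. Values are grouped by tumour subpanel.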

[27] = Growth inhibition of human non-small cell lung cancer cells after 48 hrs by SRB assay; conditions: Cancer cell lines; method in brief: as §4
[28] = Growth inhibition of human ovarian cancer cells after 48 hrs by SRB assay; conditions: Cancer cell lines; method in brief: as §4
[29] = Growth inhibition of human prostate cancer cells after 48 hrs by SRB assay; conditions: Cancer cell lines; method in brief: as §4
[30] = Growth inhibition of human breast cancer cells after 48 hrs by SRB assay; conditions: Cancer cell lines; method in brief: as §4

COc1cc2nc(SCc3cc(OC)c(OC)c(OC)c3)n(Cc3ccccc3)c(=O)c2cc1OC
inhibition of growth at 10 µM [1]: 88.1%
inhibition of growth at 10 µM [2]: 89.8%
inhibition of growth at 10 µM [3]: 45.3%
inhibition of growth at 10 µM [4]: 58.6%
inhibition of growth at 10 µM [5]: 79.6%
inhibition of growth at 10 µM [6]: 77.7%
inhibition of growth at 10 µM [7]: 92.6%
inhibition of growth at 10 µM [8]: 85.4%
inhibition of growth at 10 µM [9]: 79.9%
inhibition of growth at 10 µM [10]: 84.6%
inhibition of growth at 10 µM [11]: 66.6%
inhibition of growth at 10 µM [12]: 80.3%
inhibition of growth at 10 µM [13]: 78.1%
inhibition of growth at 10 µM [14]: 85.2%
inhibition of growth at 10 µM [15]: 60.8%
inhibition of growth at 10 µM [16]: 93.8%
inhibition of growth at 10 µM [17]: 46.3%
inhibition of growth at 10 µM [18]: 60.8%
inhibition of growth at 10 µM [19]: 51.2%
inhibition of growth at 10 µM [20]: 83.2%
inhibition of growth at 10 µM [21]: 64.1%
RatioGI50 (Cancer cell lines [22]): 2 - 10
RatioGI50 (Melanoma cell): 2 - 10
RatioGI50 (Cancer cell lines [23]): 2 - 10
RatioGI50 (Cancer cell lines [24]): 2 - 10
GI50 [25]: 3.4 µM
LC50 (lethal concentration, 50% net cell kill) [25]: 80.6 µM
TGI [25]: 24.5 µM
GI50 [26]: 1.9 µM
TGI [26]: > 100 µM
CC50 ([26]; read-out: LC50 (the source's name)): > 100 µM
GI50 [27]: 3.6 µM
LC50 (concentration killing 50% of cells) [27]: 94.5 µM
TGI [27]: 63.1 µM
GI50 [28]: 6.4 µM
LC50 (50% lethal concentration) [28]: > 100 µM
TGI [28]: 62.7 µM
GI50 [29]: 4 µM
LC50 (concentration killing 50% of cells) [29]: > 100 µM
TGI [29]: > 100 µM
GI50 [30]: 2.5 µM
LC50 [30]: 99.3 µM
TGI [30]: 47.4 µM
